Test [1] deals with T1, Prostaglandin E2 receptor EP1 subtype (Homo sapiens, UniProt P34995).
T1 sequence (P34995 whole entry): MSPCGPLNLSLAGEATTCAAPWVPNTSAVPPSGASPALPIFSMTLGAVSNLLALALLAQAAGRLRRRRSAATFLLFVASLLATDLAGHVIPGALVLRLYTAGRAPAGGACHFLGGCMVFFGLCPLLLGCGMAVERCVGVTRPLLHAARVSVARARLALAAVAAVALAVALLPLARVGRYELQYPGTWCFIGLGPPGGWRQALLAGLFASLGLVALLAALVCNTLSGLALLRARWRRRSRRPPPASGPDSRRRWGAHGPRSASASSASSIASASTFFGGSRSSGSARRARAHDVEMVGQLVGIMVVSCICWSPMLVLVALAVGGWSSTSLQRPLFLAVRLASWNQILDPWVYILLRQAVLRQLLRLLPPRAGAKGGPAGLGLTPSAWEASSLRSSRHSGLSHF
Put plainly: Antagonist activity at human EP1 expressed in CHOK1 cells receptor assessed as inhibition of intracellular calcium mobilization by FLIPR assay. The format is functional, cell-based, CHO-K1. An outline of the steps:
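Stable EP1- or EP3-transfected CHO-K1 whole cells loaded with calcium-sensitive dye Fluo-3; inhibition of PGE2-evoked intracellular Ca2+ mobilisation read on a fluorimetric imaging plate reader (FLIPR). IC50s converted to pKi. Means of at least two experiments unless specified.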
(Calcium flux is commonly read through the fluorescence of an indicator in the cells.)

The target of test [2] is T1, Prostaglandin E2 receptor EP1 subtype. The test can be described thus: Displacement of [3H]PGE2 from EP1 expressed in CHO cells. In kind it is cell-based. An outline of the steps:
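Membranes from stable EP1-transfected CHO-K1 cells incubated with compound and [3H]-PGE2 (3 nM final) for 30 min at 30 °C. Bound radioactivity counted by liquid scintillation. Means of at least four experiments.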
A general note: Loss of bound radioactivity is the signal in a displacement assay; it reports binding, not function.

As to `COc1ccc(CCNC(=O)CN(c2ccc(C)cc2)S(=O)(=O)c2ccc(C)cc2)cc1OC`, in test [1], the inhibitory constant (Ki) was over 1120 nM.

Consider `CCc1ccccc1N(CC(=O)NCc1cccc(OC)c1)S(=O)(=O)c1ccc(C)cc1`, for which the figures for the inhibition constant Ki in test [1] and in test [2] were 138 nM and 79.4 nM, respectively. In the case of `Cc1ccc(S(=O)(=O)N(CC(=O)NCc2ccc(Cl)cc2)c2cccnc2C)cc1`, the results for the inhibitory constant (Ki) in test [1] and in test [2] were 676 nM and 200 nM, respectively. For `CCc1ccccc1N(CC(=O)NCCc1ccc(OC)c(OC)c1)S(=O)(=O)c1ccccc1C#N`, the inhibition constant Ki in test [1] is over 3160 nM.

As for `Cc1ccc(S(=O)(=O)N(CC(=O)NCc2ccc(Cl)cc2)c2ccc(C)nc2)cc1`, the Ki was over 1450 nM in test [1] and over 1000 nM in test [2]. Consider `COc1ccc(CCNC(=O)CN(c2ccccc2C)S(=O)(=O)c2ccc(C)cc2)cc1`, for which the Ki in test [1] is 170 nM. Take `CCc1ccccc1N(CC(=O)NCc1ccccc1)S(=O)(=O)c1ccc(C)cc1`: the Ki is 224 nM in test [1] and 63.1 nM in test [2]. On to `COc1ccc(CCNC(=O)CN(c2cccc(C(F)(F)F)c2)S(=O)(=O)c2ccc(C)cc2)cc1OC`, for which the inhibitory constant (Ki) in test [1] was 30.9 nM. The same measure, in the same setting: the value for `CCc1ccccc1N(CC(=O)NCCc1ccc(OC)c(OC)c1)S(=O)(=O)c1cccc(C#N)c1` was 240 nM. Regarding `Cc1ccc(S(=O)(=O)N(CC(=O)NCc2ccc(Cl)cc2)c2cccnc2)cc1`, the Ki is over 1450 nM in test [1] and over 1000 nM in test [2]. With `CCc1ccccc1N(CC(=O)NCc1ccc(C(F)(F)F)cc1)S(=O)(=O)c1ccc(C)cc1`, the Ki in test [1] is 209 nM. For the compound `CCc1ccccc1N(CC(=O)NCc1cccc(Cl)c1)S(=O)(=O)c1ccc(C)cc1`, the Ki was 1410 nM in test [1] and 251 nM in test [2].

Take `CNS(=O)(=O)c1cc(CCNC(=O)CN(c2ccccc2C)S(=O)(=O)c2ccc(C)cc2)ccc1O`: in test [1], the inhibition constant Ki is 3.72 nM. For `CCc1ccccc1N(CC(=O)NCc1ccc(OC)c(OC)c1)S(=O)(=O)c1ccc(C)cc1`, the Ki in test [1] was 282 nM; in test [2], 25.1 nM. Regarding `Cc1ccc(S(=O)(=O)N(CC(=O)NCc2ccc(Cl)cc2)c2ccccn2)cc1`, the Ki is over 1450 nM in test [1] and over 1000 nM in test [2].

Turning to `CCn1nccc1N(CC(=O)NCc1ccc(Cl)cc1)S(=O)(=O)c1ccc(C)cc1`, the Ki is 72.4 nM in test [1] and 158 nM in test [2]. As to `COc1ccc(CCNC(=O)CN(c2ccc(Br)cc2)S(=O)(=O)c2ccc(C)cc2)cc1OC`, the inhibition constant (Ki) in test [1] is over 3800 nM. As for `Cc1ccc(S(=O)(=O)N(CC(=O)NCc2ccc(Cl)cc2)c2ncccc2C)cc1`, the values for the Ki in test [1] and in test [2] were over 1450 nM and 794 nM, respectively.

Consider `COc1ccc(CCNC(=O)CN(c2ccc(F)cc2)S(=O)(=O)c2ccc(C)cc2)cc1OC`, for which the Ki in test [1] is over 1580 nM. As to `COc1ccc(CCNC(=O)CN(c2cccc(C)c2)S(=O)(=O)c2ccc(C)cc2)cc1OC`, the Ki in test [1] is 61.7 nM. Take `COc1ccc(CCNC(=O)CN(c2ccccc2C)S(=O)(=O)c2ccc(C)cc2)cc1OC`: the inhibition constant (Ki) in test [1] was 38.9 nM. As for `COc1ccc(N(CC(=O)NCCc2ccc(OC)c(OC)c2)S(=O)(=O)c2ccc(C)cc2)cc1`, the inhibitory constant (Ki) in test [1] is over 1580 nM. On to `COc1ccc(CCNC(=O)CN(c2ccccc2)S(=O)(=O)c2ccc(C)cc2)cc1OC`, for which the Ki in test [1] was 589 nM.

In the case of `CCc1ccccc1N(CC(=O)NCc1ccccc1OC)S(=O)(=O)c1ccc(C)cc1`, in test [1], the Ki is 1070 nM.

Consider `CCc1ccccc1N(CC(=O)NCCc1ccc(OC)c(OC)c1)S(=O)(=O)c1ccc(OC)cc1`, for which the inhibition constant (Ki) in test [1] is 170 nM. In the case of `CCc1ccccc1N(CC(=O)NCCc1ccc(OC)c(OC)c1)S(=O)(=O)c1ccc(Br)cc1`, the Ki in test [1] was 28.8 nM. Regarding `COc1ccc(CCNC(=O)CN(c2ccccc2C)S(=O)(=O)c2ccc(C)cc2)c(F)c1OC`, the Ki in test [1] is 66.1 nM.

On to `Cc1ccc(S(=O)(=O)N(CC(=O)NCc2ccc(Cl)cc2)c2ccc(C)cn2)cc1`, for which the inhibition constant (Ki) is over 1450 nM in test [1] and over 1000 nM in test [2]. As for `Cc1ccc(S(=O)(=O)N(CC(=O)NCCc2ccc(Cl)cc2)c2ccccc2C)cc1`, in test [1], the inhibitory constant (Ki) is 661 nM. In the case of `CCc1ccccc1N(CC(=O)NCCc1ccc(OC)c(OC)c1)S(=O)(=O)c1ccc(OC(F)(F)F)cc1`, the Ki in test [1] is 69.2 nM. For `CCc1ccccc1N(CC(=O)NCc1ccc(OC)cc1)S(=O)(=O)c1ccc(C)cc1`, the inhibition constant (Ki) in test [1] was 35.5 nM; in test [2] it was 25.1 nM. In the case of `CCc1ccccc1N(CC(=O)NCCc1ccc(OC)c(OC)c1)S(=O)(=O)c1cccc(OC(F)(F)F)c1`, the Ki in test [1] is 708 nM. As to `CCc1ccccc1N(CC(=O)NCCc1ccc(OC)c(OC)c1)S(=O)(=O)c1ccccc1Cl`, the Ki in test [1] was 2000 nM. `Cc1ccc(S(=O)(=O)N(CC(=O)NCc2ccc(Cl)cc2)c2cccc(C)n2)cc1`: the Ki was over 1450 nM in test [1] and over 1000 nM in test [2].

With `CCc1ccccc1N(CC(=O)NCc1ccccc1F)S(=O)(=O)c1ccc(C)cc1`, in test [1], the inhibition constant Ki is 135 nM. Same read-out and setting: the figure for `COc1ccc(CCNC(=O)CN(c2ccc(Cl)cc2)S(=O)(=O)c2ccc(C)cc2)cc1OC` is 1290 nM. Turning to `CCc1ccccc1N(CC(=O)NCCc1ccc(OC)c(OC)c1)S(=O)(=O)c1ccccc1C`, the inhibition constant (Ki) in test [1] is 166 nM. In the case of `COc1ccc(CCNC(=O)CN(c2cccc(C)c2C)S(=O)(=O)c2ccc(C)cc2)cc1OC`, in test [1], the inhibition constant Ki is 12.9 nM. On the same count and under the same terms, the figure for `COc1ccc(CCNC(=O)CN(c2cccc(Br)c2)S(=O)(=O)c2ccc(C)cc2)cc1OC` is 34.7 nM; for `COc1ccc(CCNC(=O)CN(c2ccccc2C)S(=O)(=O)c2ccccc2)cc1OC` it is 741 nM.

Consider `CCc1ccccc1N(CC(=O)NCCc1ccc(OC)c(OC)c1)S(=O)(=O)c1ccc(C(F)(F)F)cc1`, for which, in test [1], the Ki is 19.1 nM.

In the case of `Cc1ccc(S(=O)(=O)N(CC(=O)NCc2ccc(Cl)cc2)c2ccnn2C)cc1`, the Ki is 589 nM in test [1] and 398 nM in test [2]. Regarding `CCc1ccccc1N(CC(=O)NCc1ccc(Br)cc1)S(=O)(=O)c1ccc(C)cc1`, the Ki in test [1] was 22.9 nM.

Regarding `COc1ccc(CCNC(=O)CN(c2cccc(Cl)c2)S(=O)(=O)c2ccc(C)cc2)cc1OC`, the Ki in test [1] is 61.7 nM. Regarding `CCc1ccccc1N(CC(=O)NCc1cccc(OC(F)(F)F)c1)S(=O)(=O)c1ccc(C)cc1`, in test [1], the Ki is 427 nM.

Turning to `CCc1ccccc1N(CC(=O)NCCc1ccc(OC)c(OC)c1)S(=O)(=O)c1cccc(C)c1`, the Ki in test [1] was 1660 nM. In the case of `Cc1ccc(S(=O)(=O)N(CC(=O)NCCc2ccccc2)c2ccccc2C)cc1`, the inhibition constant (Ki) in test [1] was 1350 nM. Regarding `Cc1ccc(S(=O)(=O)N(CC(=O)NCCc2cccc(O)c2)c2ccccc2C)cc1`, the Ki in test [1] is 204 nM. As to `Cc1ccc(S(=O)(=O)N(CC(=O)NCCc2ccc(NS(C)(=O)=O)cc2)c2ccccc2C)cc1`, the inhibition constant (Ki) in test [1] is 89.1 nM.

As for `CCc1ccccc1N(CC(=O)NCCc1ccc(OC)c(OC)c1)S(=O)(=O)c1ccc(C#N)cc1`, the inhibition constant Ki in test [1] is 31.6 nM.

As usually defined, the Ki is a dissociation constant, usually derived from enzyme kinetics or from competition with a known ligand.
